Assays:
[1] = biological target: von Hippel-Lindau disease tumor suppressor/Indoleamine 2,3-dioxygenase 1 (Homo sapiens) (UniProt P14902+P40337); experiment: Protac activity at IDO1/VHL in IFNgamma-stimulated human U87 cells assessed as IDO1 degradation at 10 uM measured after 24 hrs by Western blotting analysis relative to control; format: cell-based
How it was run: (§1)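 U87 GBM cells primed with human IFNγ 50 ng/mL for 24 h, then exposed to PROTAC at 10 μM for 24 h. Lysates run on western blot; IDO1 bands quantified by densitometry and expressed as percent of normalized IDO1 protein level.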

[2] = biological target: Protein cereblon/Indoleamine 2,3-dioxygenase 1 (Homo sapiens, UniProt P14902+Q96SW2); experiment: Protac activity at IDO1/CRBN in IFNgamma-stimulated human U87 cells assessed as IDO1 degradation at 10 uM measured after 24 hrs by Western blotting analysis relative to control; format: cell-based; how it was run: as §1
Sequence of Protein cereblon/Indoleamine 2,3-dioxygenase 1 (P14902 whole entry, looked up): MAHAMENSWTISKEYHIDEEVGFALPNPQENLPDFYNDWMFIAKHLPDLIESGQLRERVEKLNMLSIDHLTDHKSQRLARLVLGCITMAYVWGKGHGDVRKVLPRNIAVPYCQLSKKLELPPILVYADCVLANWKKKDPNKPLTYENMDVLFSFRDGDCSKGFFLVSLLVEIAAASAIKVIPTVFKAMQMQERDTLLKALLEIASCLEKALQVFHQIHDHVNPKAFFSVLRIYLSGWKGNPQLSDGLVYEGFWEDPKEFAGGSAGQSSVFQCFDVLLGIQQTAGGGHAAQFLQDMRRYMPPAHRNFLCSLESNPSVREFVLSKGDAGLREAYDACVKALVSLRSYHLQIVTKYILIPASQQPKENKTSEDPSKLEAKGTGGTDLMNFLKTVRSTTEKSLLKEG
Sequence of Protein cereblon/Indoleamine 2,3-dioxygenase 1 (Q96SW2 whole entry, looked up): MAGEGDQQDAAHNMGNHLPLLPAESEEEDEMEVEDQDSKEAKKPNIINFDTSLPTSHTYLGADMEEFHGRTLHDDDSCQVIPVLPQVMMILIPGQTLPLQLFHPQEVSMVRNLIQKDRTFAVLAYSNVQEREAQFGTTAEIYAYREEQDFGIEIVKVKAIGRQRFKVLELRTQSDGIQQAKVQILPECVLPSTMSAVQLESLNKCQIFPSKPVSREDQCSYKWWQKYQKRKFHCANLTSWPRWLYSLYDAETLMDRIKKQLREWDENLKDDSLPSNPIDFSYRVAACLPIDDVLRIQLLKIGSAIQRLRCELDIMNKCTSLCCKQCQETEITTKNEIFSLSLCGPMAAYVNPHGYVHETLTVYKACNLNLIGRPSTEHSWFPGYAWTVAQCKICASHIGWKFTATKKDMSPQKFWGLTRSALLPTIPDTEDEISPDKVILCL

Sequence of von Hippel-Lindau disease tumor suppressor/Indoleamine 2,3-dioxygenase 1 (Homo sapiens) (P14902 whole entry, looked up): as the sequence (P14902 whole entry, looked up) above
Sequence of von Hippel-Lindau disease tumor suppressor/Indoleamine 2,3-dioxygenase 1 (Homo sapiens) (P40337 whole entry, looked up): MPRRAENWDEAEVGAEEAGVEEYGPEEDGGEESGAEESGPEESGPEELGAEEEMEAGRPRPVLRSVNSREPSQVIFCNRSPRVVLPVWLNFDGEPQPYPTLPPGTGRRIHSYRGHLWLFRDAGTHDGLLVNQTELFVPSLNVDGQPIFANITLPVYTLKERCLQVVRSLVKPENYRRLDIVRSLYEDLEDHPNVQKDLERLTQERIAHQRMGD

| SMILES | Activity [1] [%] | Activity [2] [%] |
| --- | --- | --- |
| Cc1ncsc1-c1ccc(CNC(=O)[C@@H]2C[C@@H](O)CN2C(=O)[C@@H](NCCOCCOCCOc2cc(NC(=O)[C@H](C)[C@H]3CC[C@@H](c4ccnc5ccc(F)cc54)CC3)ccc2Cl)C(C)(C)C)cc1 | 0 | – |
| Cc1ncsc1-c1ccc(CNC(=O)[C@@H]2C[C@@H](O)CN2C(=O)[C@@H](NCCCCOc2ccc(NC(=O)[C@H](C)[C@H]3CC[C@@H](c4ccnc5ccc(F)cc54)CC3)cc2)C(C)(C)C)cc1 | 0 | – |
| Cc1ncsc1-c1ccc(CNC(=O)[C@@H]2C[C@@H](O)CN2C(=O)[C@@H](NC(=O)C2(F)CC2)C(C)(C)C)c(OCCOCCOc2ccc(NC(=O)[C@H](C)[C@H]3CC[C@@H](c4ccnc5ccc(F)cc54)CC3)cc2)c1 | 39 | – |
| Cc1ncsc1-c1ccc(CNC(=O)[C@@H]2C[C@@H](O)CN2C(=O)[C@@H](NCCOCCOc2ccc(NC(=O)[C@H](C)[C@H]3CC[C@@H](c4ccnc5ccc(F)cc54)CC3)cc2)C(C)(C)C)cc1 | 0 | – |
| Cc1ncsc1-c1ccc(CNC(=O)[C@@H]2C[C@@H](O)CN2C(=O)[C@@H](NC(=O)C2(F)CC2)C(C)(C)C)c(OCCCCCCCOc2ccc(NC(=O)[C@H](C)[C@H]3CC[C@@H](c4ccnc5ccc(F)cc54)CC3)cc2)c1 | 41 | – |
| Cc1ncsc1-c1ccc(CNC(=O)[C@@H]2C[C@@H](O)CN2C(=O)[C@@H](NC(=O)C2(F)CC2)C(C)(C)C)c(OCCOCCOCCOCCOc2cc(NC(=O)[C@H](C)[C@H]3CC[C@@H](c4ccnc5ccc(F)cc54)CC3)ccc2Cl)c1 | 0 | – |
| Cc1ncsc1-c1ccc(CNC(=O)[C@H]2C[C@H](O)CN2C(=O)[C@H](NCCCCCCOc2cc(NC(=O)[C@H](C)[C@H]3CC[C@@H](c4ccnc5ccc(F)cc54)CC3)ccc2Cl)C(C)(C)C)cc1 | 21 | – |
| Cc1ncsc1-c1ccc(CNC(=O)[C@@H]2C[C@@H](O)CN2C(=O)[C@@H](NC(=O)C2(F)CC2)C(C)(C)C)c(OCCOCCOCCOc2ccc(NC(=O)[C@H](C)[C@H]3CC[C@@H](c4ccnc5ccc(F)cc54)CC3)cc2)c1 | 0 | – |
| Cc1ncsc1-c1ccc(CNC(=O)[C@H]2C[C@H](O)CN2C(=O)[C@H](NCCCCCCCCCOc2cc(NC(=O)[C@H](C)[C@H]3CC[C@@H](c4ccnc5ccc(F)cc54)CC3)ccc2Cl)C(C)(C)C)cc1 | 3 | – |
| Cc1ncsc1-c1ccc(CNC(=O)[C@@H]2C[C@@H](O)CN2C(=O)[C@@H](NC(=O)C2(F)CC2)C(C)(C)C)c(OCCCCOc2ccc(NC(=O)[C@H](C)[C@H]3CC[C@@H](c4ccnc5ccc(F)cc54)CC3)cc2)c1 | 10 | – |
| Cc1ncsc1-c1ccc(CNC(=O)[C@@H]2C[C@@H](O)CN2C(=O)[C@@H](NC(=O)C2(F)CC2)C(C)(C)C)c(OCCOCCOCCOCCOCCOc2cc(NC(=O)[C@H](C)[C@H]3CC[C@@H](c4ccnc5ccc(F)cc54)CC3)ccc2Cl)c1 | 0 | – |
| Cc1ncsc1-c1ccc(CNC(=O)[C@@H]2C[C@@H](O)CN2C(=O)[C@@H](NC(=O)C2(F)CC2)C(C)(C)C)c(OCCOCCOCCOCCOCCOCCOc2cc(NC(=O)[C@H](C)[C@H]3CC[C@@H](c4ccnc5ccc(F)cc54)CC3)ccc2Cl)c1 | 0 | – |
| Cc1ncsc1-c1ccc(CNC(=O)[C@@H]2C[C@@H](O)CN2C(=O)[C@@H](NCCOCCOCCOCCOCCOc2cc(NC(=O)[C@H](C)[C@H]3CC[C@@H](c4ccnc5ccc(F)cc54)CC3)ccc2Cl)C(C)(C)C)cc1 | 0 | – |
| Cc1ncsc1-c1ccc(CNC(=O)[C@H]2C[C@H](O)CN2C(=O)[C@H](NCCCOc2cc(NC(=O)[C@H](C)[C@H]3CC[C@@H](c4ccnc5ccc(F)cc54)CC3)ccc2Cl)C(C)(C)C)cc1 | 0 | – |
| Cc1ncsc1-c1ccc(CNC(=O)[C@@H]2C[C@@H](O)CN2C(=O)[C@@H](NC(=O)C2(F)CC2)C(C)(C)C)c(OCCOCCC(=O)N2CC(Oc3ccc(NC(=O)[C@H](C)[C@H]4CC[C@@H](c5ccnc6ccc(F)cc65)CC4)cc3)C2)c1 | 20 | – |
| Cc1ncsc1-c1ccc(CNC(=O)[C@@H]2C[C@@H](O)CN2C(=O)[C@@H](NC(=O)C2(F)CC2)C(C)(C)C)c(OCCCCCCCCCCOc2ccc(NC(=O)[C@H](C)[C@H]3CC[C@@H](c4ccnc5ccc(F)cc54)CC3)cc2)c1 | 23 | – |
| Cc1ncsc1-c1ccc(CNC(=O)[C@@H]2C[C@@H](O)CN2C(=O)[C@@H](NC(=O)C2(F)CC2)C(C)(C)C)c(OCCOCCCN2CCC(Oc3ccc(NC(=O)[C@H](C)[C@H]4CC[C@@H](c5ccnc6ccc(F)cc65)CC4)cc3)CC2)c1 | 0 | – |
| Cc1ncsc1-c1ccc(CNC(=O)[C@@H]2C[C@@H](O)CN2C(=O)[C@@H](NCCOCCOc2cc(NC(=O)[C@H](C)[C@H]3CC[C@@H](c4ccnc5ccc(F)cc54)CC3)ccc2Cl)C(C)(C)C)cc1 | 0 | – |
| Cc1ncsc1-c1ccc(CNC(=O)[C@@H]2C[C@@H](O)CN2C(=O)[C@@H](NC(=O)C2(F)CC2)C(C)(C)C)c(OCCOCCOCCCN2CCC(Oc3ccc(NC(=O)[C@H](C)[C@H]4CC[C@@H](c5ccnc6ccc(F)cc65)CC4)cc3)CC2)c1 | 0 | – |
| Cc1ncsc1-c1ccc(CNC(=O)[C@@H]2C[C@@H](O)CN2C(=O)[C@@H](NC(=O)C2(F)CC2)C(C)(C)C)c(OCCOCCOCCOCCOCCOCCOc2ccc(NC(=O)[C@H](C)[C@H]3CC[C@@H](c4ccnc5ccc(F)cc54)CC3)cc2)c1 | 27 | – |
| Cc1ncsc1-c1ccc(CNC(=O)[C@@H]2C[C@@H](O)CN2C(=O)[C@@H](NC(=O)C2(F)CC2)C(C)(C)C)c(OCCOCCOCCOCCOCCOc2ccc(NC(=O)[C@H](C)[C@H]3CC[C@@H](c4ccnc5ccc(F)cc54)CC3)cc2)c1 | 0 | – |

| SMILES | Activity [1] [%] | Activity [2] [%] |
| --- | --- | --- |
| Cc1ncsc1-c1ccc(CNC(=O)[C@@H]2C[C@@H](O)CN2C(=O)[C@@H](NC(=O)C2(F)CC2)C(C)(C)C)c(OCCOCCOc2cc(NC(=O)[C@H](C)[C@H]3CC[C@@H](c4ccnc5ccc(F)cc54)CC3)ccc2Cl)c1 | 23 | – |
| Cc1ncsc1-c1ccc(CNC(=O)[C@@H]2C[C@@H](O)CN2C(=O)[C@@H](NCCCCCCCOc2ccc(NC(=O)[C@H](C)[C@H]3CC[C@@H](c4ccnc5ccc(F)cc54)CC3)cc2)C(C)(C)C)cc1 | 0 | – |
| Cc1ncsc1-c1ccc(CNC(=O)[C@@H]2C[C@@H](O)CN2C(=O)[C@@H](NC(=O)C2(F)CC2)C(C)(C)C)c(OCCOCCC(=O)N2CCC(Oc3ccc(NC(=O)[C@H](C)[C@H]4CC[C@@H](c5ccnc6ccc(F)cc65)CC4)cc3)CC2)c1 | 72 | – |
| Cc1ncsc1-c1ccc(CNC(=O)[C@@H]2C[C@@H](O)CN2C(=O)[C@@H](NCCOCCOCCOCCOCCOc2ccc(NC(=O)[C@H](C)[C@H]3CC[C@@H](c4ccnc5ccc(F)cc54)CC3)cc2)C(C)(C)C)cc1 | 0 | – |
| Cc1ncsc1-c1ccc(CNC(=O)[C@@H]2C[C@@H](O)CN2C(=O)[C@@H](NCCOCCOCCOCCOc2cc(NC(=O)[C@H](C)[C@H]3CC[C@@H](c4ccnc5ccc(F)cc54)CC3)ccc2Cl)C(C)(C)C)cc1 | 0 | – |
| Cc1ncsc1-c1ccc(CNC(=O)[C@@H]2C[C@@H](O)CN2C(=O)[C@@H](NCCOCCOCCOc2ccc(NC(=O)[C@H](C)[C@H]3CC[C@@H](c4ccnc5ccc(F)cc54)CC3)cc2)C(C)(C)C)cc1 | 0 | – |
| Cc1ncsc1-c1ccc(CNC(=O)[C@@H]2C[C@@H](O)CN2C(=O)[C@@H](NC(=O)C2(F)CC2)C(C)(C)C)c(OCCCOc2cc(NC(=O)[C@H](C)[C@H]3CC[C@@H](c4ccnc5ccc(F)cc54)CC3)ccc2Cl)c1 | 0 | – |
| Cc1ncsc1-c1ccc(CNC(=O)[C@@H]2C[C@@H](O)CN2C(=O)[C@@H](NC(=O)C2(F)CC2)C(C)(C)C)c(OCCOCCOCCOc2cc(NC(=O)[C@H](C)[C@H]3CC[C@@H](c4ccnc5ccc(F)cc54)CC3)ccc2Cl)c1 | 0 | – |
| C[C@@H](C(=O)Nc1ccc(Cl)c(OCCOCCOCCNc2cccc3c2C(=O)N(C2CCC(=O)NC2=O)C3=O)c1)[C@H]1CC[C@@H](c2ccnc3ccc(F)cc32)CC1 (stereo partly specified) | – | 71 |
| C[C@@H](C(=O)Nc1ccc(OC2CN(C(=O)CCOCCOCCNC(=O)COc3cccc4c3C(=O)N(C3CCC(=O)NC3=O)C4=O)C2)cc1)[C@H]1CC[C@@H](c2ccnc3ccc(F)cc32)CC1 (stereo partly specified) | – | 9 |
| C[C@@H](C(=O)Nc1ccc(OC2CN(C(=O)CCOCCNc3cccc4c3C(=O)N(C3CCC(=O)NC3=O)C4=O)C2)cc1)[C@H]1CC[C@@H](c2ccnc3ccc(F)cc32)CC1 (stereo partly specified) | – | 90 |
| C[C@@H](C(=O)Nc1ccc(OCCOCCOCCNc2cccc3c2C(=O)N(C2CCC(=O)NC2=O)C3=O)cc1)[C@H]1CC[C@@H](c2ccnc3ccc(F)cc32)CC1 (stereo partly specified) | – | 77 |
| C[C@@H](C(=O)Nc1ccc(OC2CCN(CCCOCCOCCNC(=O)COc3cccc4c3C(=O)N(C3CCC(=O)NC3=O)C4=O)CC2)cc1)[C@H]1CC[C@@H](c2ccnc3ccc(F)cc32)CC1 (stereo partly specified) | – | 33 |
| C[C@@H](C(=O)Nc1ccc(Cl)c(OCCCNC(=O)COc2cccc3c2C(=O)N(C2CCC(=O)NC2=O)C3=O)c1)[C@H]1CC[C@@H](c2ccnc3ccc(F)cc32)CC1 (stereo partly specified) | – | 67 |
| C[C@@H](C(=O)Nc1ccc(OC2CN(C(=O)CCOCCOc3cccc4c3C(=O)N(C3CCC(=O)NC3=O)C4=O)C2)cc1)[C@H]1CC[C@@H](c2ccnc3ccc(F)cc32)CC1 (stereo partly specified) | – | 86 |
| C[C@@H](C(=O)Nc1ccc(OC2CCN(C(=O)CCOCCOCCNC(=O)COc3cccc4c3C(=O)N(C3CCC(=O)NC3=O)C4=O)CC2)cc1)[C@H]1CC[C@@H](c2ccnc3ccc(F)cc32)CC1 (stereo partly specified) | – | 81 |
| C[C@@H](C(=O)Nc1ccc(OCCOCCOCCNC(=O)COc2cccc3c2C(=O)N(C2CCC(=O)NC2=O)C3=O)cc1)[C@H]1CC[C@@H](c2ccnc3ccc(F)cc32)CC1 (stereo partly specified) | – | 47 |
| C[C@@H](C(=O)Nc1ccc(Cl)c(OCCOCCOCCOCCOc2cccc3c2C(=O)N(C2CCC(=O)NC2=O)C3=O)c1)[C@H]1CC[C@@H](c2ccnc3ccc(F)cc32)CC1 (stereo partly specified) | – | 13 |
| C[C@@H](C(=O)Nc1ccc(Cl)c(OCCCCCCNc2cccc3c2C(=O)N(C2CCC(=O)NC2=O)C3=O)c1)[C@H]1CC[C@@H](c2ccnc3ccc(F)cc32)CC1 (stereo partly specified) | – | 0 |
| C[C@@H](C(=O)Nc1ccc(OCCCCCCCCCCNC(=O)COc2cccc3c2C(=O)N(C2CCC(=O)NC2=O)C3=O)cc1)[C@H]1CC[C@@H](c2ccnc3ccc(F)cc32)CC1 (stereo partly specified) | – | 0 |
